# Assay results as given in ChEMBL document CHEMBL4130629 (J Med Chem, 2018).
# Legend:
# [1] = tested on: Human immunodeficiency virus 1; assay: Antiviral activity against ENV pseudotyped CCR5-tropic HIV1 […] infected in human HeLa67 cells after 3 days by luciferase reporter gene assay; type: functional, organism-based; details: Human immunodeficiency virus 1, HeLa67, 72 h
# Summary of the method: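 Single-cycle infection with env-deleted, luciferase-reporter HIV-1 pseudotyped with the JRFL (CCR5) envelope, supplied by transfection; viral titers normalized by luminescence without compound. HeLa 67 cells were infected in the presence of compounds given as 3-fold serial dilutions made from 30 mM DMSO stocks.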
# MT2 = assay: Cytotoxicity against human MT2 cells assessed as decrease in cell viability after 3 days […]; type: functional; details: MT2, 72 h
# [2] = Half life in human liver microsomes; type: ADME, microsome
# [3] = Metabolic stability in human liver microsomes assessed as parent compound remaining after 10 mins; type: ADME, microsome; details: read-out: Stability
# Summary of the method: (§1)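 Compound at 3 μM was incubated with human or rat liver microsomes, and the percentage of parent compound remaining was measured after 10 min.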
# [4] = Metabolic stability in rat liver microsomes assessed as parent compound remaining after 10 mins; type: ADME, microsome; details: read-out: Stability; summary of the method: as §1
# [5] = Permeability in human Caco2 cells; type: ADME, cell-based; details: Caco-2, read-out: permeability
Structure (SMILES),EC50 [1] [nM],half-life [2] [min],remaining at 10 min [3] [%],remaining at 10 min [4] [%],Papp [5] [×10⁻⁶ cm/s],CC50 (MT2) [nM]
COc1cnc(-n2cnc(C(=O)N3CCN(C)CC3)n2)c2[nH]cc(C(=O)C(=O)N3CCN(C(=O)c4ccccc4)CC3)c12,6.54,,,,,> 150000
COc1cnc(-n2nccc2N)c2[nH]cc(C(=O)C(=O)N3CCN(C(=O)c4ccccc4)[C@H](C)C3)c12,0.07,,68,85,,> 300000
COc1cnc(-c2ccncn2)c2[nH]cc(C(=O)C(=O)N3CCN(C(=O)c4ccccc4)CC3)c12,0.11,15,,,37.8,285000 to 300000
COc1cccc(-c2ncc(OC)c3c(C(=O)C(=O)N4CCN(C(=O)c5ccccc5)CC4)c[nH]c23)n1,0.91,8,,,,64000
COc1cnc(-n2ccc(-c3cccc(-c4nn[nH]n4)c3)n2)c2[nH]cc(C(=O)C(=O)N3CCN(C(=O)c4ccccc4)CC3)c12,0.02,,,,,128000
COc1ncn(-c2ncc(OC)c3c(C(=O)C(=O)N4CCN(C(=O)c5ccccc5)CC4)c[nH]c23)n1,0.13,,,,,285000
COc1cnc(-c2ccccn2)c2[nH]cc(C(=O)C(=O)N3CCN(C(=O)c4ccccc4)CC3)c12,0.13,15,,,13.4,4000
COc1cnc(-n2ccc(-c3ccc(-c4nn[nH]n4)cc3)n2)c2[nH]cc(C(=O)C(=O)N3CCN(C(=O)c4ccccc4)CC3)c12,0.03,,,,,> 300000
COc1cnc(-c2ncccn2)c2[nH]cc(C(=O)C(=O)N3CCN(C(=O)c4ccccc4)CC3)c12,1.28,32,,,10.6,> 300000
CCCSc1ncn(-c2ncc(OC)c3c(C(=O)C(=O)N4CCN(C(=O)c5ccccc5)CC4)c[nH]c23)n1,0.015,,,,,7000
CNC(=O)c1ncn(-c2ncc(OC)c3c(C(=O)C(=O)N4CCN(C(=O)c5ccccc5)CC4)c[nH]c23)n1,0.1,,,,,> 300000
COc1cnc(-c2cccnc2)c2[nH]cc(C(=O)C(=O)N3CCN(C(=O)c4ccccc4)CC3)c12,0.09,41,,,< 1.5,10000
COc1cnc(-n2ccc(N)n2)c2[nH]cc(C(=O)C(=O)N3CCN(C(=O)c4ccccc4)[C@H](C)C3)c12,0.16,,92,91,,> 300000
COc1cnc(-c2ccco2)c2[nH]cc(C(=O)C(=O)N3CCN(C(=O)c4ccccc4)CC3)c12,0.02,19,,,8.6,281000 to 300000
COc1cnc(-n2cnc(C)n2)c2[nH]cc(C(=O)C(=O)N3CCN(C(=O)c4ccccc4)[C@@H](C)C3)c12,0.52,,,95,,> 300000
COc1cnc(-n2ccc(CN(C)C)n2)c2[nH]cc(C(=O)C(=O)N3CCN(C(=O)c4ccccc4)[C@H](C)C3)c12,19.8,,,,,> 300000
COc1cnc(-n2cnc(N3CCN(C)CC3)n2)c2[nH]cc(C(=O)C(=O)N3CCN(C(=O)c4ccccc4)CC3)c12,0.14,,,,,> 300000
COc1cnc(-c2cccnn2)c2[nH]cc(C(=O)C(=O)N3CCN(C(=O)c4ccccc4)CC3)c12,0.17,29,,,2.4,> 300000
COc1cnc(-c2ccnnc2)c2[nH]cc(C(=O)C(=O)N3CCN(C(=O)c4ccccc4)CC3)c12,0.19,48,,,< 1.5,14000
COc1cnc(-n2cnc(C(=O)N(C)C)n2)c2[nH]cc(C(=O)C(=O)N3CCN(C(=O)c4ccccc4)CC3)c12,0.1,,,,,> 300000
COc1cnc(-c2ccoc2)c2[nH]cc(C(=O)C(=O)N3CCN(C(=O)c4ccccc4)CC3)c12,0.11,29,,,4.6,146000
COc1cnc(-c2cnccn2)c2[nH]cc(C(=O)C(=O)N3CCN(C(=O)c4ccccn4)[C@@H](C)C3)c12,1.04,,,,,267000 to 300000
COc1cnc(-n2cc(C)cn2)c2[nH]cc(C(=O)C(=O)N3CCN(C(=O)c4ccccc4)CC3)c12,,,,,,243000
COc1cnc(-c2ccncc2)c2[nH]cc(C(=O)C(=O)N3CCN(C(=O)c4ccccc4)CC3)c12,0.33,,,,,6000
CCCS(=O)(=O)c1ncn(-c2ncc(OC)c3c(C(=O)C(=O)N4CCN(C(=O)c5ccccc5)CC4)c[nH]c23)n1,0.78,,,,,207000

# Now from value to compound, other results behind:
EC50 [1] [nM],half-life [2] [min],remaining at 10 min [3] [%],remaining at 10 min [4] [%],Papp [5] [×10⁻⁶ cm/s],Structure (SMILES),CC50 (MT2) [nM]
0.1,17,,,,CCOc1ncc(-c2ncc(OC)c3c(C(=O)C(=O)N4CCN(C(=O)c5ccccc5)CC4)c[nH]c23)s1,> 300000
0.59,12,,,13.4,COc1cnc(-c2cccc(C)n2)c2[nH]cc(C(=O)C(=O)N3CCN(C(=O)c4ccccc4)CC3)c12,30000
0.37,37,,,7.2,COc1cnc(-c2ncco2)c2[nH]cc(C(=O)C(=O)N3CCN(C(=O)c4ccccc4)CC3)c12,15000
0.04,68,,,3.3,COc1cnc(-c2cnc(N)cn2)c2[nH]cc(C(=O)C(=O)N3CCN(C(=O)c4ccccc4)CC3)c12,20000
0.09,13,,,6.6,COc1cnc(-c2cccc(N)n2)c2[nH]cc(C(=O)C(=O)N3CCN(C(=O)c4ccccc4)CC3)c12,122000
0.26,,,,,COc1cnc(-c2cn(C)c(=O)cn2)c2[nH]cc(C(=O)C(=O)N3CCN(C(=O)c4ccccc4)CC3)c12,> 150000
0.02,21,,,,CNc1cnc(-c2ncc(OC)c3c(C(=O)C(=O)N4CCN(C(=O)c5ccccc5)CC4)c[nH]c23)cn1,> 95000
0.03,19,,,1.5,COc1cnc(-c2cncs2)c2[nH]cc(C(=O)C(=O)N3CCN(C(=O)c4ccccc4)CC3)c12,297000 to 300000
0.02,17,,,< 1.5,COc1cnc(-c2nccs2)c2[nH]cc(C(=O)C(=O)N3CCN(C(=O)c4ccccc4)CC3)c12,> 150000
0.12,18,,,6.6,COc1cnc(-c2cccs2)c2[nH]cc(C(=O)C(=O)N3CCN(C(=O)c4ccccc4)CC3)c12,36000
0.11,39,,,21.7,COc1cnc(-c2cscn2)c2[nH]cc(C(=O)C(=O)N3CCN(C(=O)c4ccccc4)CC3)c12,
0.06,26,,,,COc1cnc(-c2cnc(N)s2)c2[nH]cc(C(=O)C(=O)N3CCN(C(=O)c4ccccc4)CC3)c12,> 250000
0.04,> 100,,,< 1.5,COc1cnc(-c2cnc(O)cn2)c2[nH]cc(C(=O)C(=O)N3CCN(C(=O)c4ccccc4)CC3)c12,> 300000
0.04,19,,,17,COc1cnc(-c2cnccn2)c2[nH]cc(C(=O)C(=O)N3CCN(C(=O)c4ccccc4)CC3)c12,3460
0.26,47,,,< 1,COc1cnc(-c2cc[nH]n2)c2[nH]cc(C(=O)C(=O)N3CCN(C(=O)c4ccccc4)CC3)c12,3000
0.03,7,,,14.1,CCc1ncc(-c2ncc(OC)c3c(C(=O)C(=O)N4CCN(C(=O)c5ccccc5)CC4)c[nH]c23)s1,120000
0.13,13,,,3.9,COc1cnc(-c2ccsc2)c2[nH]cc(C(=O)C(=O)N3CCN(C(=O)c4ccccc4)CC3)c12,43000
0.06,21,,,1.5 to 2.2,COc1cnc(-c2cncc(N)n2)c2[nH]cc(C(=O)C(=O)N3CCN(C(=O)c4ccccc4)CC3)c12,14000
